Starred links: 1 amine or outer side, 2 acyl side, 3 side chain; linkers in the order of their positions; H or OH if unused. Non-standard residues stand in square brackets, D forms with d. Residues, ends and D or L forms follow the SMILES beside them. ξ: configuration not given here. *: point of attachment. ξLeuψ(P(O)(OH)CH2)ξVal = CC(C)CC(N[*:1])P(=O)(O)CC(C(=O)[*:2])C(C)C; X1 = CC(C)CC(N[*:1])P(=O)(O)C[C@@H](C(=O)[*:2])C(C)C; X2 = CC(C)CC(N[*:1])P(=O)(O)CCC(=O)[*:2]; X3 = CC(C)CC(N[*:1])P(=O)(O)CC(=O)[*:2]; NMeH = CN[C@@H](Cc1c[nH]cn1)C(=O)O; NMeF = CN[C@@H](Cc1ccccc1)C(=O)O; ξR = N=C(N)NCCCC(N)C(=O)O; Cbz = O=C(OCc1ccccc1)*; Boc = CC(C)(C)OC(=O)*; OtBu = CC(C)(C)O*
The compounds below were run against T1, Renin (Homo sapiens, UniProt P00797) (assay: In vitro inhibition against human plasma renin at pH 7.2 was determined).
T1 sequence (P00797 whole entry): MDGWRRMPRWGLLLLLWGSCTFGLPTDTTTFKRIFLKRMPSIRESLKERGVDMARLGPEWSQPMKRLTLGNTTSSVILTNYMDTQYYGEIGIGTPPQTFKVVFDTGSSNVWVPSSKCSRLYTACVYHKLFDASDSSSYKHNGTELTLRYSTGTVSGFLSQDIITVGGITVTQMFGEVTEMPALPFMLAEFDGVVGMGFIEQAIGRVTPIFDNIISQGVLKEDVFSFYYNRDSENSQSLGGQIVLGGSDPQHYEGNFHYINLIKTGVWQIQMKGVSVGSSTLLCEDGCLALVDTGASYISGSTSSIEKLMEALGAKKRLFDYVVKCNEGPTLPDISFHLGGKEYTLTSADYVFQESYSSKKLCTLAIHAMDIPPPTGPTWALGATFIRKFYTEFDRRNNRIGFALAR
Type: cell-free
In short: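 Human plasma renin activity assayed in vitro at pH 7.2 with the synthetic peptides added. IC50 is the peptide concentration that lowered plasma renin activity by 50%.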

`CC[C@H](C)[C@H](NC(=O)C(CP(=O)(O)C(CC(C)C)NC(=O)[C@H](Cc1c[nH]cn1)N(C)C(=O)[C@H](Cc1ccccc1)NC(=O)OC(C)(C)C)C(C)C)C(=O)N[C@@H](Cc1c[nH]cn1)C(N)=O` (some centres not stated) (Boc-F[NMeH][ξLeuψ(P(O)(OH)CH2)ξVal]IH-NH2) and `CC[C@H](C)[C@H](NC(=O)C(CP(=O)(O)C(CC(C)C)NC(=O)[C@H](Cc1ccccc1)N(C)C(=O)[C@H](Cc1ccccc1)NC(=O)OC(C)(C)C)C(C)C)C(=O)N[C@@H](Cc1c[nH]cn1)C(N)=O` (some centres not stated) (Boc-F[NMeF][ξLeuψ(P(O)(OH)CH2)ξVal]IH-NH2) cannot be ordered by IC50: greater than 30 µM for the first, greater than 30 µM for the second.

Going from `CC[C@H](C)[C@H](NC(=O)[C@H](CP(=O)(O)C(CC(C)C)NC(=O)[C@H](Cc1cnc[nH]1)NC(=O)[C@H](Cc1ccccc1)NC(=O)OCc1ccccc1)C(C)C)C(=O)N[C@@H](Cc1cnc[nH]1)C(N)=O` (some centres not stated) (Cbz-FH[X1]IH-NH2) to `CC[C@H](C)[C@H](NC(=O)CP(=O)(O)C(CC(C)C)NC(=O)[C@H](Cc1cnc[nH]1)NC(=O)[C@H](Cc1ccccc1)NC(=O)OCc1ccccc1)C(=O)N[C@@H](Cc1cnc[nH]1)C(N)=O` (some centres not stated) (Cbz-FH[X3]IH-NH2), the IC50 rises from 2 µM to greater than 30 µM. The first is the more potent here.

First: CC(C)CC(NC(=O)[C@H](Cc1c[nH]cn1)NC(=O)[C@H](Cc1ccccc1)NC(=O)[C@H]1CCCN1C(=O)OCc1ccccc1)P(=O)(O)O (some centres not stated)
Second: CC(C)CC(NC(=O)[C@H](Cc1cnc[nH]1)NC(=O)[C@H](Cc1ccccc1)NC(=O)[C@H]1CCCN1C(=O)OCc1ccccc1)[PH](=O)O (some centres not stated)
The IC50 of the first is lower: 6.4 µM for the first, greater than 30 µM for the second. The first is the more potent here.

Compared with `CC[C@H](C)[C@H](NC(=O)[C@@H](CP(=O)(O)[C@@H](CC(C)C)NC(=O)[C@H](Cc1c[nH]cn1)NC(=O)[C@H](Cc1ccccc1)NC(=O)[C@H]1CCCN1C(=O)[C@H](CCCN=C(N)N)NC(=O)[C@H](CCCN=C(N)N)NC(=O)OCc1ccccc1)C(C)C)C(=O)N[C@@H](Cc1c[nH]cn1)C(N)=O`, `CC[C@H](C)[C@H](NC(=O)CCP(=O)(O)[C@@H](CC(C)C)NC(=O)[C@H](Cc1c[nH]cn1)NC(=O)[C@H](Cc1ccccc1)NC(=O)[C@H]1CCCN1C(=O)[C@H](CCCN=C(N)N)NC(=O)[C@H](CCCN=C(N)N)NC(=O)OCc1ccccc1)C(=O)N[C@@H](Cc1c[nH]cn1)C(N)=O` is 100-fold higher in IC50: 0.1 µM for the first, 10 µM for the second. The first is the more potent here.

Going from `COC(=O)C(CP(=O)(O)C(CC(C)C)NC(=O)CC(O)C(CC(C)C)NC(=O)[C@H](Cc1cnc[nH]1)NC(=O)[C@H](Cc1ccccc1)NC(=O)OCc1ccccc1)C(C)C` (some centres not stated) to `CC[C@H](C)[C@H](NC(=O)C(CP(=O)(O)C(CC(C)C)NC(=O)[C@H](Cc1cnc[nH]1)NC(=O)[C@H](Cc1ccccc1)NC(=O)OCc1ccccc1)C(C)C)C(=O)N[C@@H](Cc1ccccc1)C(N)=O` (some centres not stated) (Cbz-FH[ξLeuψ(P(O)(OH)CH2)ξVal]IF-NH2), the IC50 falls from greater than 30 µM to 5 µM.

First: CC[C@H](C)[C@H](NC(=O)CCP(=O)(O)C(CC(C)C)NC(=O)[C@H](Cc1cnc[nH]1)NC(=O)[C@H](Cc1ccccc1)NC(=O)OCc1ccccc1)C(=O)N[C@@H](Cc1cnc[nH]1)C(N)=O (some centres not stated) (Cbz-FH[X2]IH-NH2)
Second: CC[C@H](C)[C@H](NC(=O)C(CP(=O)(O)C(CC(C)C)NC(=O)[C@H](Cc1cnc[nH]1)NC(=O)[C@H](Cc1ccccc1)NC(=O)[C@H]1CCCN1C(=O)OCc1ccccc1)C(C)C)C(=O)N[C@@H](Cc1cnc[nH]1)C(N)=O (some centres not stated)
The IC50 of the first is higher: greater than 30 µM for the first, 0.6 µM for the second.

Compared with `CC[C@H](C)[C@H](NC(=O)C(CP(=O)(O)C(CC(C)C)NC(=O)[C@H](Cc1cnc[nH]1)NC(=O)[C@H](Cc1ccccc1)NC(=O)[C@H]1CCCN1C(=O)[C@H](Cc1cnc[nH]1)NC(=O)[C@H]1CCCN1)C(C)C)C(=O)N[C@@H](Cc1cnc[nH]1)C(=O)N[C@@H](CCCCN)C(=O)O` (some centres not stated), `CC[C@H](C)[C@H](NC(=O)C(CP(=O)(O)C(CC(C)C)NC(=O)[C@H](Cc1ccccc1)NC(=O)[C@H](Cc1ccccc1)NC(=O)OC(C)(C)C)C(C)C)C(=O)N[C@@H](Cc1cnc[nH]1)C(N)=O` (some centres not stated) (Boc-FF[ξLeuψ(P(O)(OH)CH2)ξVal]IH-NH2) is 86-fold higher in IC50: 0.07 µM for the first, 6 µM for the second.

First: CC[C@H](C)[C@H](NC(=O)C(CP(=O)(O)C(CC(C)C)NC(=O)[C@H](Cc1c[nH]cn1)NC(=O)[C@H](Cc1ccccc1)NC(=O)OCc1ccccc1)C(C)C)C(=O)NC(CCCN=C(N)N)C(=O)OC(C)(C)C (some centres not stated) (Cbz-FH[ξLeuψ(P(O)(OH)CH2)ξVal]I[ξR]-OtBu)
Second: CC[C@H](C)[C@H](NC(=O)C(CP(=O)(O)C(CC(C)C)NC(=O)[C@H](Cc1c[nH]cn1)NC(=O)[C@H](Cc1ccccc1)NC(=O)CNC(=O)OCc1ccccc1)C(C)C)C(=O)N[C@@H](Cc1c[nH]cn1)C(N)=O (some centres not stated) (Cbz-GFH[ξLeuψ(P(O)(OH)CH2)ξVal]IH-NH2)
The IC50 of the first is higher: greater than 30 µM for the first, 0.8 µM for the second. The second is the more potent here.

`COC(=O)CC(O)[C@H](CC(C)C)NC(=O)[C@H](C)NC(=O)C(CP(=O)(O)C(CC(C)C)NC(=O)[C@H](Cc1c[nH]cn1)NC(=O)[C@H](Cc1ccccc1)NC(=O)[C@H]1CCCN1C(=O)OCc1ccccc1)C(C)C` (some centres not stated) gave an IC50 of 0.9 µM.

Source: ChEMBL document CHEMBL1124603, “Renin inhibitors. Synthesis of transition-state analogue inhibitors containing phosphorus acid derivatives at the scissile bond” (J Med Chem, 1989)
